Calls of active or inactive are those of the source. The rule behind the calls is not given here.
Key:
[1] = tested on: Rattus norvegicus; assay: Reduction of the systolic blood pressure in hypertensive Sprague-Dawley rat at 3 mg/kg, ip; format: functional, organism-based; design: dose 3 mg/kg; conditions: Artery
In short: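 Male rats (230-250 g) made hypertensive with DOCA 10 mg/kg sc daily plus 8% NaCl diet for 3-4 weeks. Single ip dose of 3 mg/kg in 0.1 mL DMSO, n = 6 per group. Systolic BP measured by tail-cuff in conscious rats 24 h before and 2 h after dosing. Normotensive and hypertensive DMSO controls included. Mean ± SE, ANOVA/LSD.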

[2] = target: T1, Type-1 angiotensin II receptor (Homo sapiens) (UniProt P30556); assay: Displacement of [125I]-Sar(1)Ile(8)-Ang 2 from human AT1 receptor in CHO cells; format: cell-based
T1 sequence (whole entry): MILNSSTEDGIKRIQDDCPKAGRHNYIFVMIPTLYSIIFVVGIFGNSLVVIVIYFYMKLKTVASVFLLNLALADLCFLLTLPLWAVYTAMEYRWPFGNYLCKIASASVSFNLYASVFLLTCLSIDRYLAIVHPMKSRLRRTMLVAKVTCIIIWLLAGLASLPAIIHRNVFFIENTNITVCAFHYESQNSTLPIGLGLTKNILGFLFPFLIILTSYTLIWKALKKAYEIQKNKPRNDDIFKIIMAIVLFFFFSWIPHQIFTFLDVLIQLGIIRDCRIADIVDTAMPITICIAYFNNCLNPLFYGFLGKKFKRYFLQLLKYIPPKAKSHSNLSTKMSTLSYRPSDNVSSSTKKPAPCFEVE
In short: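 Membranes from CHO cells stably expressing human AT1 receptor, in 50 mM Tris-HCl pH 7.4 with 100 mM NaCl, 6 mM MgCl2 and 0.1% BSA. ~50 µg protein incubated 1 h at room temperature with 0.15 nM 125I-Sar1Ile8-Ang II, with or without competitor at 10 µM final. Bound ligand separated by centrifugation, counted as cpm. Control had DMSO and no competitor. Mean cpm ± SEM.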

[3] = tested on: Rattus norvegicus; assay: Reduction of the systolic blood pressure in normotensive Sprague-Dawley rat at 3 mg/kg, ip; format: functional, organism-based; design: dose 3 mg/kg; conditions: Artery
In short: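 Normotensive male rats (230-250 g), n = 6 per group, given a single ip dose of 3 mg/kg in 0.1 mL DMSO, with a DMSO vehicle control. Systolic BP measured 2 h later by tail-cuff in conscious, cage-acclimatized rats in a 31-32 °C chamber. Mean % reduction versus control reported; ANOVA/LSD.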

Activity [2]	SMILES	Activity [1]	Activity [3]
Active	O=c1[nH]c2ccccc2c(=O)n1Cc1ccc(-c2ccccc2-c2nn[nH]n2)cc1	Active	Active
Active	CSc1nc2ccccc2c(=O)n1Cc1ccc(-c2ccccc2C(=O)O)cc1	Active	Active
Active	CSc1nc2ccccc2c(=O)n1Cc1ccc(-c2ccccc2-c2nn[nH]n2)cc1	Active	Active
Active	CCCCc1nc(Cl)c(CO)n1Cc1ccc(-c2ccccc2-c2nnn[nH]2)cc1	Active	Active
inactive	Oc1nc(SCc2ccc(-c3ccccc3-c3nn[nH]n3)cc2)nc2ccccc12	–	–
